Results pooled from the literature.
Protocols differ between the studies behind these lines.
Target: Serine/threonine-protein kinase 17A (STK17A, Homo sapiens, UniProt Q9UEE5)
Read-out: enzyme activity
Sequence (Q9UEE5 1-414, as in one of the studies): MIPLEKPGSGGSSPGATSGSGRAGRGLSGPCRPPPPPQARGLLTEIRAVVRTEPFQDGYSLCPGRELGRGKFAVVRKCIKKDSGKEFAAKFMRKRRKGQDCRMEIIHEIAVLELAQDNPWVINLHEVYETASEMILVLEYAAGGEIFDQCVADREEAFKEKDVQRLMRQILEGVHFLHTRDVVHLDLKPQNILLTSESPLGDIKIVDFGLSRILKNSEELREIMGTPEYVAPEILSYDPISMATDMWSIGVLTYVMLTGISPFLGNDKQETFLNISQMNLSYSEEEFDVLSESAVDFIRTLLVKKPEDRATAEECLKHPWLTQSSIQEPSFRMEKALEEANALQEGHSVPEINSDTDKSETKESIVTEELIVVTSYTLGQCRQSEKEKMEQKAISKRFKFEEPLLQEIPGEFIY

Structure (SMILES) | test | conditions | remaining activity [%]
CC(C)(C)c1nc2c(s1)c1nc(N)ncc1c1ccc(NS(=O)(=O)c3c(F)cccc3F)c(F)c12 | inhibitor, radiometric | 1 µM | 80
O=C(Nc1cnn(-c2csc(C(=O)NC3COC3)c2)c1)Nc1c(F)cccc1Cl | inhibitor | 5 µM | 89.4
CCCOc1ccc(OC)c(F)c1C(=O)c1ccc(C(=O)N[C@@H]2CNC[C@H]2NC(=O)c2ccc3[nH]ncc3c2)cc1 | inhibitor | 10 µM | 7
Cc1ccc(C(=O)Nc2ccc(CN3CCN(C)CC3)c(C(F)(F)F)c2)cc1C#Cc1cnc2cccnn12 |  | 23.5 nM | 100
CCN(CC)c1ccc(C2=NNC(=O)CC2C)cc1[N+](=O)[O-] (centres unmarked) | inhibitor | 10 µM | 100
Cc1nn(CC(F)(F)F)cc1Nc1ncc(Br)c(NCc2ccc(S(N)(=O)=O)cc2)n1 | inhibitor, radiometric | 1 µM | 93
COc1cc(Cl)c(C(=O)N[C@@H](CN[C@H]2CC[C@@H](N)CC2)Cc2ccc(C#N)cc2)cc1-c1ccc(CN[C@H](C)c2ccc(C)cc2)o1 | inhibitor | 1 µM | 70
CC(C)(O)[C@H]1CC[C@H](Nc2ccc3ncc(-c4cccc(C(F)(F)F)c4)n3n2)CC1 | inhibitor | 1 µM | 106
Cc1nn(CC(F)(F)F)cc1Nc1ncc(C2CC2)c(NCc2ccc(S(N)(=O)=O)cc2)n1 | inhibitor, radiometric | 1 µM | 105
O=c1cc(-c2cccc3c2Sc2ccccc2S3)oc(N2CCOCC2)c1 | inhibitor | 0.5 µM | 98.2
Cc1nn(CC(F)(F)F)cc1Nc1ncc(Br)c(NCCc2cnc[nH]2)n1 | inhibitor, radiometric | 1 µM | 63
Cc1cnc(NC2CCOCC2)nc1-n1cnc(C(=O)NC(CN)c2cc(F)cc(Cl)c2)c1 (centres unmarked) | inhibitor, radiometric | 1 µM | 100
O=C(Nc1cnn(-c2csc(C(=O)NC3COC3)c2)c1)Nc1ccccc1Cl | inhibitor | 5 µM | 98.4
NS(=O)(=O)c1ccc(CNc2nc(Nc3cccc(CN4CCOCC4)c3)ncc2C2CC2)cc1 | inhibitor, radiometric | 1 µM | 108
